Assay results published in ChEMBL document CHEMBL4011621, “A Novel Series of Highly Potent Small Molecule Inhibitors of Rhinovirus Replication” (J Med Chem, 2017).
pEC50: −log10 of the molar value.

Tests used:
[1] = Antiviral activity against Human rhinovirus A71 infected in human H1HeLa cells assessed as protection against virus induced cytopathic effect after 3 days by MTT assay; assay type: functional, cell-based; conditions: Rhinovirus A, H1-HeLa, 72 h
Outline: (§1)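 CPE-reduction assay in H1HeLa cells plated 2 d before. Equal volumes of virus and compound were added and held at 33 °C for 3 d under CO2. Supernatant was removed, then MTT was added for 1 h at 37 °C. Formazan was dissolved and read at 540 nm against a 690 nm reference. Survival was scaled between uninfected untreated wells (100%) and virus-only wells (0%); mean ± SD, three experiments.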

Poliovirus 3 = assay: Antiviral activity against Human poliovirus 3 infected in human HeLa cells assessed as protection against virus induced cytopathic effect after 2 days by MTT assay; assay type: functional, cell-based; conditions: Enterovirus C, 48 h
Outline: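 HeLa cells; MTT-based CPE reduction. Virus and compound added in equal volumes, incubated 37 °C for 2 d in CO2. Supernatant removed, MTT 1 h at 37 °C, formazan dissolved, absorbance 540 nm (690 nm reference). Uninfected untreated wells = 100% survival, virus-only = 0%. EC50 = 50% inhibition; means ± SD, three experiments.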

[2] = Selectivity index, ratio of CC50 for human H1HeLa cells to EC50 for Human rhinovirus B14 infected in human H1HeLa cells; assay type: toxicity, cell-based; conditions: read-out: Ratio CC50/EC50
Outline: (§2)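 H1HeLa cells plated 2 d ahead; virus plus compound (equal volumes) incubated 33 °C, 3 d, CO2. MTT 1 h at 37 °C, A540/A690. Survival scaled between uninfected untreated (100%) and virus-only (0%) wells to give EC50. CC50 = 50% cell death by MTT in H1HeLa. SI = CC50/EC50; at least three independent experiments.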

rhinovirus B14 = assay: Antiviral activity against Human rhinovirus B14 infected in human H1HeLa cells assessed as protection against virus induced cytopathic effect after 3 days by MTT assay; assay type: functional, cell-based; conditions: Rhinovirus B, H1-HeLa, 72 h
[3] = Selectivity index, ratio of CC50 for human H1HeLa cells to EC50 for Human rhinovirus A21 infected in human H1HeLa cells; assay type: toxicity, cell-based; conditions: read-out: Ratio CC50/EC50; outline: as §2
[4] = Selectivity index, ratio of CC50 for human HeLa cells to EC50 for human poliovirus 3 infected in human HeLa cells; assay type: toxicity, cell-based; conditions: read-out: Ratio CC50/EC50
Outline: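 SI = CC50/EC50 in HeLa cells. CC50 = 50% cell death by MTT. EC50 = 50% inhibition of PV3 CPE by MTT after 2 d at 37 °C, survival scaled to uninfected (100%) and virus-only (0%) wells. At least three independent experiments.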

[5] = Cytotoxicity against human H1HeLa cells assessed as decrease in cell viability after 3 days by MTT assay; assay type: cell-based, H1-HeLa
rhinovirus A21 = assay: Antiviral activity against Human rhinovirus A21 infected in human H1HeLa cells assessed as protection against virus induced cytopathic effect after 3 days by MTT assay; assay type: functional, cell-based; conditions: Rhinovirus A, H1-HeLa, 72 h; outline: as §1
[6] = Cytotoxicity aganist human HeLa cells assessed as decrease in cell viability after 2 days by MTT assay; assay type: cell-based
[7] = Selectivity index, ratio of CC50 for human H1HeLa cells to EC50 for Human rhinovirus A71 infected in human H1HeLa cells; assay type: toxicity, cell-based; conditions: read-out: Ratio CC50/EC50; outline: as §2

SMILES	pEC50 [1]	pEC50 (Poliovirus 3)	selectivity ratio [2]	pEC50 (rhinovirus B14)	selectivity ratio [3]	selectivity ratio [4]	CC50 at 72 h [5]	pEC50 (rhinovirus A21)	CC50 at 48 h [6]	selectivity ratio [7]
CNC(=O)c1cc(Oc2ccc3cc(C(=O)OC(C)C)n(C)c3c2)ccn1	8.15	5.04	13	6.09	160	5.1	10300 nM	7.19	46100 nM	1500
CCOC(=O)c1ccc2cc(Oc3ccnc(C(=O)NC)c3)ccc2c1	8.46	6.39	17	5.68	390	83	35300 nM	7.04	34100 nM	10000
CCOC(=O)c1sc2cc(Oc3ccnc(C(=O)NC)c3)ccc2c1C	6.47	7.03	30	5.77	180	> 1100	50900 nM	6.54	> 100000 nM	150
CCOC(=O)c1sc2cc(Oc3cccc(C(=O)NC)c3)ccc2c1C	6.82	6.42	1.5	5.47	60	20	5100 nM	7.07	7700 nM	34
CNC(=O)c1cc(Oc2ccc3c(C)c(C(=O)OC(C)C)[nH]c3c2)ccn1	5.72	7.14	–	< 4.84	5.8	120	14600 nM	5.60	8400 nM	7.7
CCCOC(=O)c1sc2cc(Oc3ccnc(C(=O)NC)c3)ccc2c1C	7.19	6.15	13	5.54	110	80	37400 nM	6.48	57100 nM	580
CCOC(=O)c1sc2cc(Oc3ccnc(C(=O)NC)c3)ccc2c1Cl	5.57	< 4.34	4	4.93	28	–	46900 nM	5.77	45600 nM	17
CCOC(=O)c1cc2ccc(Oc3ccccc3)cc2s1	5.55	< 4.05	> 1.5	4.16	> 2	–	> 100000 nM	4.29	90100 nM	> 36
CCOC(=O)c1cc2cc(Oc3ccnc(C(=O)NC)c3)ccc2cc1O	6.54	6.74	–	< 4.00	> 240	> 560	> 100000 nM	6.39	> 100000 nM	> 340
CNC(=O)c1cc(Oc2ccc3c(C)c(C(=O)OCc4ccccc4)sc3c2)ccn1	5.85	6.47	–	< 4.73	34	53	18800 nM	6.26	18100 nM	13
CCOC(=O)c1sc2cc(Oc3ccnc(C(=O)NC)c3)ccc2c1CC	5.89	< 4.78	2.6	4.87	170	–	35200 nM	6.68	16700 nM	27
CCC(C)OC(=O)c1ccc2ccc(Oc3ccnc(C(=O)NC)c3)cc2c1 (stereo not drawn)	7.89	6.46	–	< 4.80	39	26	16000 nM	6.39	9000 nM	1200
